ChEMBL document CHEMBL2010670, “Discovery of a clinical stage multi-kinase inhibitor sodium (E)-2-{2-methoxy-5-[(2',4',6'-trimethoxystyrylsulfonyl)methyl]phenylamino}acetate (ON 01910.Na): synthesis, structure-activity relationship, and biological activity” (J Med Chem, 2011)

Columns and labels:
[1] = Cytotoxicity against human WM3211 cells after 96 hrs by trypan blue exclusion assay; assay type: functional, cell-based; conditions: WM3211, 96 h
How it was run: (§1)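 Cells grown in DMEM or RPMI with 10% FBS and 1 unit/mL penicillin-streptomycin, seeded at 1.0 × 10⁵ cells/mL/well in 6-well dishes; compound added 24 h later at various concentrations. After 96 h of treatment, viable cells counted by trypan blue exclusion in duplicate wells; dose-response end point.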

[2] = Cytotoxicity against human MES-SA cells assessed as cell viability after 96 hrs by trypan blue exclusion; assay type: functional, cell-based
How it was run: (§2)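 Cells grown in DMEM or RPMI with 10% FBS and penicillin-streptomycin, seeded at 1.0 × 10⁵ cells/mL/well in 6-well dishes. Compound added at a range of concentrations 24 h after seeding. Viable cells counted by trypan blue exclusion from duplicate wells after 96 h of exposure; dose-response end point.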

Mus musculus = assay: Toxicity against NCR-nu/nu, Taconic mouse xenografted with human BT20 cells assessed as decrease in body weight at 200 mg/kg, ip administered every other day for 22 days; assay type: organism-based, BT-20; design: dose 200 mg/kg, route intraperitoneal; scale not given: the % may be the effect or the level left; conditions: in vivo, 528 h
How it was run: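 Female athymic nude mice bearing subcutaneous BT20 hind-leg xenografts (0.5–1.0 × 10⁷ cells) grouped about 14 days later at ~70 mm³ (N=9). Dosed 200 mg/kg in PBS or PBS alone, Q2D × 20; methods state tail-vein IV, legend states IP. Body weight recorded at each tumor measurement, three times weekly; observed for toxicity signs; mean ± SEM.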

PC-3 = assay: Cytotoxicity against human PC3 cells after 96 hrs by trypan blue exclusion assay; assay type: functional, cell-based; conditions: PC-3, 96 h; how it was run: as §2
[3] = Cytotoxicity against human 451LU cells after 96 hrs by trypan blue exclusion assay; assay type: functional, cell-based; how it was run: as §2
MDA-MB-231 = assay: Cytotoxicity against human MDA-MB-231 cells after 96 hrs by trypan blue exclusion assay; assay type: functional, cell-based; conditions: MDA-MB-231, 96 h; how it was run: as §2
CEM/C2 = assay: Cytotoxicity against multidrug-resistant human CEM/C2 cells assessed as cell viability after 96 hrs by trypan blue exclusion; assay type: functional, cell-based; conditions: CEM/C2, 96 h; how it was run: as §1
[4] = Cytotoxicity against multidrug-resistant human MES-SA/Dx5 cells assessed as cell viability after 96 hrs by trypan blue exclusion; assay type: functional, cell-based; conditions: MES-SA/Dx5, 96 h; how it was run: as §1
[5] = Cytotoxicity against human WM983A cells after 96 hrs by trypan blue exclusion assay; assay type: functional, cell-based; how it was run: as §1
HCT-15 = assay: Cytotoxicity against human HCT15 cells after 96 hrs by trypan blue exclusion assay; assay type: functional, cell-based; conditions: HCT-15, 96 h; how it was run: as §2
K562 = assay: Cytotoxicity against human K562 cells after 96 hrs by trypan blue exclusion assay; assay type: functional, cell-based; conditions: k562; how it was run: as §2
RPMI-7951 = assay: Cytotoxicity against human RPMI7951 cells after 96 hrs by trypan blue exclusion assay; assay type: functional, cell-based; conditions: RPMI-7951, 96 h; how it was run: as §1
OPM-2 = assay: Cytotoxicity against human OPM2 cells after 96 hrs by trypan blue exclusion assay; assay type: functional, cell-based; conditions: OPM-2, 96 h; how it was run: as §2
OVCAR-3 = assay: Cytotoxicity against human OVCAR3 cells after 96 hrs by trypan blue exclusion assay; assay type: functional, cell-based; conditions: OVCAR-3, 96 h; how it was run: as §2
[6] = Cytotoxicity against human WM239A cells after 96 hrs by trypan blue exclusion assay; assay type: functional, cell-based; how it was run: as §1
[7] = Cytotoxicity against human NAMALWA cells after 96 hrs by trypan blue exclusion assay; assay type: functional, cell-based; conditions: NAMALVA; how it was run: as §2
PANC-1 = assay: Cytotoxicity against human PANC1 cells after 96 hrs by trypan blue exclusion assay; assay type: functional, cell-based; conditions: PANC-1, 96 h; how it was run: as §2
HFL1 = assay: Induction of apoptosis in human HFL1 cells assessed as PARP1 cleavage at 0.25 to 5 uM after 48 hrs by Western blot analysis; assay type: cell-based; conditions: hfl1, 48 h
How it was run: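 DU145 or HFL-1 cells plated at 3.0 × 10⁶ per […], treated 24 h later with DMSO or compound for 48 h. Frozen pellets lysed in 1% NP40/PBS with protease inhibitors. Equal protein run on 10% SDS-PAGE, transferred to nitrocellulose, probed with anti-PARP antibody, ECL detection.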

U-937 = assay: Cytotoxicity against human U937 cells after 96 hrs by trypan blue exclusion assay; assay type: functional, cell-based; conditions: U-937, 96 h; how it was run: as §1
NCI-H157 = assay: Cytotoxicity against human NCI-H157 cells after 96 hrs by trypan blue exclusion assay; assay type: functional, cell-based; conditions: NCI-H157, 96 h; how it was run: as §2
NCI-H417 = assay: Cytotoxicity against human NCI-N417 cells after 96 hrs by trypan blue exclusion assay; assay type: functional, cell-based; conditions: NCI-H417, 96 h; how it was run: as §2
HUVEC = assay: Cytotoxicity against HUVEC after 96 hrs by trypan blue exclusion assay; assay type: cell-based; conditions: Homo sapiens; how it was run: as §2
HCT-116 = assay: Cytotoxicity against human HCT116 cells after 96 hrs by trypan blue exclusion assay; assay type: functional, cell-based; conditions: HCT-116, 96 h; how it was run: as §2
Daudi = assay: Cytotoxicity against human Daudi cells after 96 hrs by trypan blue exclusion assay; assay type: functional, cell-based; how it was run: as §2
LP-1 = assay: Cytotoxicity against human LP-1 cells after 96 hrs by trypan blue exclusion assay; assay type: functional, cell-based; conditions: LP-1, 96 h; how it was run: as §2
Bel-7402 = assay: Cytotoxicity against human Bel7402 cells after 96 hrs by trypan blue exclusion assay; assay type: functional, cell-based; conditions: Bel-7402, 96 h; how it was run: as §2
DU-145 = assay: Cytotoxicity against human DU145 cells after 96 hrs by trypan blue exclusion assay; assay type: functional, cell-based; conditions: du-145; how it was run: as §2
[8] = Cytotoxicity against human U87 cells after 96 hrs by trypan blue exclusion assay; assay type: functional, cell-based, U-87MG ATCC; conditions: U-87 MG; how it was run: as §1
SW480 = assay: Cytotoxicity against human SW480 cells after 96 hrs by trypan blue exclusion assay; assay type: functional, cell-based; conditions: SW480, 96 h; how it was run: as §1
[9] = Cytotoxicity against human HCC1428 cells after 96 hrs by trypan blue exclusion assay; assay type: functional, cell-based; conditions: HCC1428, 96 h; how it was run: as §2
[10] = Cytotoxicity against human DND1A cells after 96 hrs by trypan blue exclusion assay; assay type: functional, cell-based; how it was run: as §2
[11] = Cytotoxicity against multidrug-resistant human 2008/17/4 cells assessed as cell viability after 96 hrs by trypan blue exclusion; assay type: functional, cell-based; how it was run: as §1
[12] = Cytotoxicity against human RF1 cells after 96 hrs by trypan blue exclusion assay; assay type: functional, cell-based; conditions: RF1, 96 h; how it was run: as §1
A549 = assay: Cytotoxicity against human A549 cells after 96 hrs by trypan blue exclusion assay; assay type: functional, cell-based; conditions: A549, 96 h; how it was run: as §2
[13] = Cytotoxicity against human GRANTA-519 cells after 96 hrs by trypan blue exclusion assay; assay type: functional, cell-based; conditions: Granta-519, 96 h; how it was run: as §2
[14] = Cytotoxicity against human […] cells after 96 hrs by trypan blue exclusion assay; assay type: functional, cell-based; how it was run: as §1
[15] = Cytotoxicity against human WM793 cells after 96 hrs by trypan blue exclusion assay; assay type: functional, cell-based; conditions: WM793, 96 h; how it was run: as §1
[16] = Cytotoxicity against human KG1a cells after 96 hrs by trypan blue exclusion assay; assay type: functional, cell-based; conditions: KG-1a; how it was run: as §2
HCC70 = assay: Cytotoxicity against human HCC70 cells after 96 hrs by trypan blue exclusion assay; assay type: functional, cell-based; conditions: HCC70, 96 h; how it was run: as §2
[17] = Cytotoxicity against human Z138C cells after 96 hrs by trypan blue exclusion assay; assay type: functional, cell-based; how it was run: as §1
COLO 205 = assay: Cytotoxicity against human COLO205 cells after 96 hrs by trypan blue exclusion assay; assay type: functional, cell-based; conditions: COLO 205, 96 h; how it was run: as §2
SK-BR-3 = assay: Cytotoxicity against human SKBR3 cells after 96 hrs by trypan blue exclusion assay; assay type: functional, cell-based; conditions: SK-BR-3, 96 h; how it was run: as §1
HL-60 = assay: Cytotoxicity against human HL60 cells after 96 hrs by trypan blue exclusion assay; assay type: functional, cell-based; conditions: HL-60, 96 h; how it was run: as §2
[18] = Cytotoxicity against human COLO320 cells after 96 hrs by trypan blue exclusion assay; assay type: functional, cell-based; conditions: COLO 320, 96 h; how it was run: as §2

COc1cc(OC)c(/C=C/S(=O)(=O)Cc2ccc(OC)c(NCC(=O)[O-])c2)c(OC)c1.[Na+] [RIGOSERTIB SODIUM]
IC50 [1]: 75 nM | IC50 [2]: 100 nM | Activity (Mus musculus): < 10% | IC50 (PC-3): 150 nM | IC50 [3]: 25 nM | IC50 (MDA-MB-231): 25 nM | IC50 (CEM/C2): 50 nM | IC50 [4]: 100 nM | IC50 [5]: 40 nM | IC50 (HCT-15): 90 nM | IC50 (K562): 15 nM | IC50 (RPMI-7951): 25 nM | IC50 (OPM-2): 15 nM | IC50 (OVCAR-3): 75 nM | IC50 [6]: 75 nM | IC50 [7]: 75 nM | IC50 (PANC-1): 40 nM | Activity (HFL1): Non-toxic | IC50 (U-937): 10 nM | IC50 (NCI-H157): 80 nM | IC50 (NCI-H417): 80 nM | IC50 (HUVEC): > 100000 nM | IC50 (HCT-116): 75 nM | IC50 (Daudi): 150 nM | IC50 (LP-1): 30 nM | IC50 (Bel-7402): 100 nM | IC50 (DU-145): 100 nM | IC50 [8]: 80 nM | IC50 (SW480): 60 nM | IC50 [9]: 60 nM | IC50 [10]: 75 nM | IC50 [11]: 100 nM | IC50 [12]: 50 nM | IC50 (A549): 90 nM | IC50 [13]: 75 nM | IC50 [14]: 10 nM | IC50 [15]: 75 nM | IC50 [16]: 30 nM | IC50 (HCC70): 75 nM | IC50 [17]: 75 nM | IC50 (COLO 205): 150 nM | IC50 (SK-BR-3): 75 nM | IC50 (HL-60): 20 nM | IC50 [18]: 60 nM
